# PubChem BioAssay AID504382 (The Scripps Research Institute Molecular Screening Center, 2011)
# About 460 (18%) of roughly 2,500 compounds were called active.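 How the source made its calls: active means mean activation above a cutoff of low control average plus 3 SD from the earlier screen (cut at about 12% in these data); inactive means the rest.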 Only a sample is shown.
# Test: compound fluorescence interference without thin filaments, confirmation, artefact control for cardiac RTF calcium sensitizer project, biochemical (AID 504382)
# Conditions: IANBD fluorescence interference counterscreen, buffer, EC20 Ca2+; at 7.2 µM; stronger effect = higher value; scaled: EC20 calcium 0, EC100 calcium 100
# In short: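 Medium: MOPS buffer, 190 mM, with KCl, MgCl2, EGTA, NTA, DTT, pH 7.20; Dosing: one dose of 7.2 µM, 0.7% DMSO; Probe or stimulus: calcium at EC20 level, 0.472 mM final; Incubation: 15 min, 25 °C; Evaluation: compound fluorescence interference relative to control well signal range; Signal: fluorescence, 480/540 nm.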
row,SMILES,fluorescence artifact activation
1,CS(=O)(=O)c1ccc(C(=O)OCC(=O)Nc2cccnc2Cl)cc1[N+](=O)[O-],0% (inactive)
2,C=CCNc1nnc(SCC(=O)N2CCC(C(N)=O)CC2)s1,2.23% (inactive)
3,CC(C)CN(C(=O)CCCc1nc2ccccc2c(=O)[nH]1)c1c(N)n(Cc2ccccc2)c(=O)[nH]c1=O,0.01% (inactive)
4,COc1ccc(C2C(C(=O)c3cccs3)=C(O)C(=O)N2c2nncs2)cc1 (stereo not drawn),5.56% (inactive)
5,S=C1NC2=C(CCCC2=C2SCCCS2)C(c2ccccc2)N1 (stereo not drawn),0.29% (inactive)
6,CCOc1c2ccc(C(=O)NCCc3cccs3)cc2nn1CC,0.58% (inactive)
7,Cc1ccc(C(C(=O)NC(C)(C)C)N(C(=O)c2csnn2)C2CC2)cc1 (stereo not drawn),34.2% (active)
8,CCC(c1nnnn1C1CCCCC1)N1CCN(C(=O)c2ccco2)CC1 (stereo not drawn),6.69% (inactive)
9,NC(=O)c1ccc(NC(=O)COC(=O)c2c3c(nc4ccccc24)/C(=C\c2ccc4c(c2)OCO4)CCC3)cc1,0.16% (inactive)
10,CN(Cc1ccccc1)C(=O)c1cccc(N2C(=O)NC3CC2(C)Oc2ccccc23)c1 (stereo not drawn),14.2% (active)
11,O=C(C1=NN(c2ccccc2)C2C(=O)N(c3cccc(Cl)c3)C(=O)C12)c1ccccc1 (stereo not drawn),9.7% (inactive)
12,O=c1oc2ccccc2cc1-c1nc(-c2cccs2)cs1,-0.04% (inactive)
13,CCOc1ccc(C2OC34CCCCC3C(C#N)(C#N)C2(C#N)C(=N)O4)cc1OC (stereo not drawn),0.1% (inactive)
14,N#CC1=C(N)OC2=C(CC/C2=C\c2ccccc2)C1c1ccccc1 (stereo not drawn),1.94% (inactive)
15,CC(=O)c1ccc(S(=O)(=O)Nc2ccc(C(=O)N3CCC3)cc2)cc1,0.27% (inactive)
16,COc1ccc(C(=O)c2ccsc2N)cc1,3.39% (inactive)
17,C/C(Cn1cnc([N+](=O)[O-])n1)=N\NC(=O)c1cccc(F)c1,0.05% (inactive)
18,O=C(COC(=O)c1ccc(O)cc1)Nc1ccc2c(c1)OCCO2,13.1% (active)
19,COc1ccc(C2CC(c3ccncc3)=NN2c2ccc(S(N)(=O)=O)cc2)cc1 (stereo not drawn),1.86% (inactive)
20,O=C(Nc1ccccc1)OC1CCC2CC1CCC2OC(=O)Nc1ccccc1 (stereo not drawn),-0.01% (inactive)
21,N#C/C(=C\c1ccc(Sc2ccc(Cl)cc2)o1)c1nc2ccccc2[nH]1,-0.03% (inactive)
22,Cc1ccc(S(=O)(=O)N2CCOCC2)cc1NC(=O)CSc1nccn1C,0.07% (inactive)
23,CCN1C(=O)c2cccc3c(N)ccc(c23)C1=O,0.02% (inactive)
24,NC(=O)c1c(NC(=O)C2COc3ccccc3O2)sc2c1CCN(Cc1ccccc1)C2 (stereo not drawn),0.08% (inactive)

row,SMILES,fluorescence artifact activation
1,COC1=CC2(O)CCCC2=CC1=O (stereo not drawn),0.15% (inactive)
2,Cc1cccc(C)c1-n1c(C)nn(-c2ncc(C(F)(F)F)cc2Cl)c1=O,0.09% (inactive)
3,O=C(Nc1cccc(Cl)c1)c1cc(S(=O)(=O)NCCc2ccc(Cl)cc2)ccc1F,10.6% (inactive)
4,CS(=O)(=O)Nc1nc2n(n1)C(c1ccccc1)C=C(c1ccc(Br)cc1)N2 (stereo not drawn),13% (active)
5,COc1ccc(OC)c(S(=O)(=O)N2CCC(C(=O)NCc3ccccn3)CC2)c1,1.09% (inactive)
6,C(=N\Nc1nnnn1-c1ccccc1)/c1ccncc1,0.02% (inactive)
7,CCOC(=O)c1c(C#N)c(SCC(=O)Nc2ccc(OC)cc2)nc2c1CN(CC)CC2,25.1% (active)
8,CCOC(=O)c1c(NC(=S)N2CCN(C)CC2)sc2c1CCN(C(=O)OCC)C2,1.28% (inactive)
9,O=C(NCc1ccco1)c1cccc2c1C(=O)c1ccc(N3CCC(Cc4ccccc4)CC3)cc1S2(=O)=O,24.3% (active)
10,COC(=O)CSc1nc2c(c(=O)n(C)c(=O)n2C)n1CCCc1ccccc1,52.3% (active)
11,O=C(NN1C(=O)c2ccccc2NC1c1ccco1)c1ccccc1 (stereo not drawn),0.03% (inactive)
12,COc1ccc(-n2c(C)cc(/C=C3\SC(=S)NC3=O)c2C)cc1,-0.04% (inactive)
13,COc1ccccc1NC(=O)COC(=O)c1cnc(C)cn1,14.7% (active)
14,c1ccc(-c2cn3nc4c(nc3n2)CCCC4)cc1,19.1% (active)
15,CC(C)(C)c1cc(NCc2ccccn2)n2ncc(-c3ccc(Cl)cc3)c2n1,0.93% (inactive)
16,CC(O)c1cccc(N=Cc2ccc3ccccc3c2O)c1 (stereo not drawn),6.46% (inactive)
17,CCC[C@@H](CN1CCC[C@H]1CN1C(N)=NC[C@@H]1Cc1ccccc1)N1C[C@@H](Cc2ccccc2)N(CCCC2CCCC2)C1=N,7.46% (inactive)
18,N#CC1=C(N)Oc2cc(O)c(Cl)cc2C1c1ccccc1F (stereo not drawn),54.3% (active)
19,CN(C)NC(=O)c1ccc([N+](=O)[O-])s1,7.24% (inactive)
20,c1ccc2c(c1)CN1CCCC1=N2,-0.08% (inactive)
21,Cc1cc(N2CCN(c3nc(-c4ccc([N+](=O)[O-])cc4)cs3)CC2)c2ccccc2n1,3.28% (inactive)
22,Cc1ccc(OCc2ccc(C(=O)O)o2)cc1C,-0.09% (inactive)
23,Cc1ccc(Cl)c(NC(=O)CN(C)CC(=O)Nc2ccc(F)c(F)c2F)c1Cl,0.02% (inactive)
24,CC1(C)c2[nH]c3ccccc3c2C[C@H]2C(=O)N(Cc3ccc(F)cc3)C(=O)N21,0% (inactive)

row,SMILES,fluorescence artifact activation
1,Cn1c(=O)c2c(nc(NCCNC(=O)c3ccco3)n2Cc2ccccc2Cl)n(C)c1=O,0.11% (inactive)
2,CC(C)n1cnc2c(NCc3ccccc3)cc(N[C@H](C)CO)cc21,-0.08% (inactive)
3,O=C(O)c1ccc(-n2c(/C=C/c3cccc([N+](=O)[O-])c3)nc3ccccc3c2=O)cc1,0.47% (inactive)
4,CCN(CC)c1ccc(/C=C(/C#N)C(=O)NC(C)C)o1,0.06% (inactive)
5,COc1ccc(Br)cc1S(=O)(=O)Nc1ncccc1C,24.7% (active)
6,Cn1c(/C(C#N)=C(\O)CN2CCN(Cc3ccccc3)CC2)nc2ccccc21,-0.07% (inactive)
7,O=C(Nc1ccccc1)C1=C[C@H](c2ccc3c(c2)OCO3)C[C@H](OCCCCO)O1,1.74% (inactive)
8,COc1ccccc1-c1sc2ccccc2c1-c1ccc(Br)nc1,0.93% (inactive)
9,COCCNC(=O)[C@H]1C[C@@H]1[C@H](NP(=O)(c1ccccc1)c1ccccc1)c1ccccc1,1400% (active)
10,Oc1ccc2nnc3c(Br)cnn3c2c1,0.07% (inactive)
11,O=C1/C(=C/c2ccc(Br)cc2)Oc2cc(O)ccc21,17.9% (active)
12,Cc1ccc(N2C(=O)c3cccc4c(N)ccc(c34)C2=O)c2cccnc12,0.51% (inactive)
13,O=C(/C=C/c1nc2ccccc2s1)N1CCCCCC1,7.06% (inactive)
14,Cc1ccc(S(=O)(=O)NCCCCCC(=O)Nc2ccccc2C)cc1,8.11% (inactive)
15,COc1ccc(/C=N/NC(=O)c2cccc([N+](=O)[O-])c2)cc1O,0.08% (inactive)
16,O=C(O)CCNc1cc(N2CCN(C(=O)c3ccco3)CC2)c2noc3c2c1C(=O)c1ccccc1-3,-0.01% (inactive)
17,Cc1ccc(NC(=O)/C(C#N)=C/c2ccc(C)s2)c(C)c1,0.06% (inactive)
18,CS/C(=N\S(=O)(=O)c1cccs1)Nc1cccc(Cl)c1C,16.4% (active)
19,O=[N+]([O-])c1ccc(/C=C/C2=NN(c3ccccc3)C(c3ccco3)C2)cc1 (stereo not drawn),6.35% (inactive)
20,CCCCCCSc1ccc([C@@H]2[C@H]3C(=O)N(CC)C(=O)[C@H]3[C@]3(C(=O)OC)CCCCN23)cc1OC,-0.04% (inactive)
21,CCOC(=O)c1ccc(N=c2sc(C(=O)OC)cc(=O)n2CCCN2CCOCC2)cc1,-0.02% (inactive)
22,CCOc1ccc2noc3c2c1C(=O)c1ccccc1-3,0.02% (inactive)
23,N#C/C(=C\c1ccc(-c2ccc(F)cc2)o1)C(=O)Nc1nc(-c2cccs2)cs1,15.1% (active)
24,Cc1cc2nc3c(=O)n(C4CCCCC4)c(=O)[nH]c3nc2cc1N,9.65% (inactive)

row,SMILES,fluorescence artifact activation
1,COc1ccc(/C=C/C(=O)NC(=S)Nc2ccc(C(=O)O)cc2)cc1,6.95% (inactive)
2,O=C1c2cccc3c(N4CCCCC4)ccc(c23)C(=O)N1c1cccc(O)c1,6.35% (inactive)
3,O=C(c1ccc(Nc2cccc(C(F)(F)F)c2)nc1)N1CCCC1,55.9% (active)
4,O=C(O)CN1C(=O)c2cccc3c(Br)ccc1c23,53.6% (active)
5,Cc1cccn2c(=O)c(/C=C3\SC(=S)N(CC(C)C)C3=O)c(NCCCOC(C)C)nc12,17.1% (active)
6,CN1CC=C2C(C#N)=C(N)C(C#N)(C#N)C(c3ccsc3)C2C1 (stereo not drawn),0.22% (inactive)
7,O=C1CCC[C@@H]2C[C@@]3(C[C@@H]4CCN1[C@H]24)Nc1cc([N+](=O)[O-])ccc1NC3=NC1CCCCC1,10.3% (inactive)
8,CC(C)c1ccc(OCC(=O)NC(Cc2c[nH]c3ccccc23)C(=O)O)cc1 (stereo not drawn),0.01% (inactive)
9,O=C(NCc1cccc(F)c1)c1cccc2c1C(=O)c1ccc(N3CCC(Cc4ccccc4)CC3)cc1S2(=O)=O,3.97% (inactive)
10,COc1ccc(/C=C/C(=O)c2nc3ccccc3n2CC(=O)c2ccc(OC)cc2)cc1,-0.1% (inactive)
11,CCN1CCc2c(sc(NC(=O)c3ccc(S(=O)(=O)N(C)c4ccccc4)cc3)c2C(=O)NC)C1,0.31% (inactive)
12,COc1ccc(O)c(/C=C2/SC(=S)N(Cc3ccccc3)C2=O)c1,0.17% (inactive)
13,CCOc1ccccc1N(CC(=O)Nc1ccc(OC)c(OC)c1)S(=O)(=O)c1ccccc1,0.04% (inactive)
14,CCC1(C)COC(c2ccc(OC)c(OC)c2)OC1 (stereo not drawn),0.06% (inactive)
15,O=C(Nc1nc(-c2nc3ccccc3s2)cs1)C1COc2ccccc2O1 (stereo not drawn),11.1% (inactive)
16,C=CCn1c(=O)/c(=C/c2cc(OC)c(OC)c(OC)c2)s/c1=C(/C#N)c1nc2ccccc2n1C,0.02% (inactive)
17,COc1ccc(C2=NS(=O)(=O)N(C)C(C(=O)NC3CCCC3)=C2)cc1,-0.02% (inactive)
18,COc1cc(C2C3CN(C)CC=C3C(C#N)=C(N)C2(C#N)C#N)ccc1OC(C)C (stereo not drawn),16.8% (active)
19,CCC(=O)N(C)CCc1cc2c(c(OC)c1/C=N/NC(=O)c1ccc(Br)cc1)OCO2,0.24% (inactive)
20,O=C(c1ccccc1)N1CCN(CC#CC2(O)CCCCC2)CC1,-0.05% (inactive)
21,O=C(Nc1ccccc1F)C(=Cc1sc(N2CCOCC2)nc1-c1ccccc1)C(=O)Nc1ccccc1F,0.15% (inactive)
